The sample as a whole holds a higher share of hits than the screen did.
INS-1E rescue: INS-1E beta cell protection from cytokine death; INS-1E cytokine-induced death, ATP luminescence, 48 h; normalised: neutral wells 0, positive control 100; AID 488910; protection from cytokine-induced ATP loss, % at 10 µM; 20,000 compounds, 0.1% hits;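 active = mean replicate protection from cytokine-induced ATP loss at least 50% and at least 75% of replicates each reaching 50%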
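Assay system: INS-1E rat cells / Quantity: 8000 cells per well / Medium: RPMI without phenol red, 5% FBS / Probe or stimulus: three-cytokine cocktail (IFN-γ, TNF-α, IL-1β) / Dosing: one compound concentration, pin transfer / Timing: 48 h co-treatment, 10 min post-lysis read / Technique: CellTiter-Glo luminescence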
T cruzi HTS: blocks T. cruzi growth inside host cells; intracellular Trypanosoma cruzi in host cells, plate reader; activity score (inhibition), % at 5.01 µM; 22,000 compounds, 4.9% hits; AID 651903; in the data active = activity score above about 55%;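 also: parasites and compound incubated about four days before reading; 0% = median of neutral control wells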
A1 apoptosis 2: A1 inhibition read as caspase activation; AID 2465; 24,000 tested, under 10 active; MEF A1-2A-BIM cells, caspase-Glo luminescence, 3 h; percent of clofoctol response, DMSO zero; caspase activation, % (no concentration beside the values); in the data active = caspase activation above about 5.9%
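system = A1-2A-BIM-expressing MEF cells | quantity = 2500 MEF cells/well | dosing = 50 nL compound per well, pinned | schedule = overnight cell settling, then 3 h compound exposure, 37 °C | signal = luminescence from DEVD-luciferin Caspase-Glo reagent, 1:1 in 50 mM HEPES, 1 h RT | read-out = Caspase-3/7 activation, seen as rise in luminescence signal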
Numbers without * were called inactive; . = no result given.

SMILES | INS-1E rescue | T cruzi HTS | A1 apoptosis 2
Cc1ccc(S(=O)(=O)N(C)C[C@H]2Oc3c(NC(=O)Nc4cccc5ccccc45)cccc3C(=O)N([C@H](C)CO)C[C@H]2C)cc1 | 10 | 39 | 1
C[C@H]1CN([C@@H](C)CO)C(=O)Cc2cc(NC(=O)Cc3ccccc3)ccc2O[C@@H]1CN(C)Cc1ccc(C(F)(F)F)cc1 | -6 | 58* | 0
C[C@H](CO)N1C[C@H](C)[C@H](CN(C)C(=O)NC2CCCCC2)Oc2ccc(NC(=O)Nc3ccc4c(c3)OCO4)cc2CC1=O | 11 | -11 | 1
Cc1ccc(S(=O)(=O)Nc2ccc3c(c2)CC(=O)N([C@@H](C)CO)C[C@H](C)[C@H](CN(C)Cc2ccc(Oc4ccccc4)cc2)O3)cc1 | -36 | 17 | .
C[C@@H]1CN([C@H](C)CO)C(=O)Cc2cc(NC(=O)CCCN(C)C)ccc2O[C@H]1CN(C)S(=O)(=O)c1ccc(F)cc1 | 2 | -16 | .
COc1ccc(CN(C)C[C@@H]2OCCCC[C@H](C)Oc3ccc(NS(=O)(=O)c4ccc(C)cc4)cc3C(=O)N([C@@H](C)CO)C[C@H]2C)cc1 | . | . | 1
Cc1ccc(S(=O)(=O)Nc2ccc3c(c2)C(=O)N([C@H](C)CO)C[C@H](C)[C@H](CN(C)S(=O)(=O)c2ccccc2)O3)cc1 | . | 74* | -1
C[C@H](CO)N1C[C@H](C)[C@H](CN(C)Cc2ccc(C(=O)O)cc2)Oc2c(NC(=O)Nc3ccc(C(F)(F)F)cc3)cccc2C1=O | -8 | -11 | -1
C[C@@H]1CN([C@H](C)CO)C(=O)c2cccc(NC(=O)c3ccncc3)c2O[C@@H]1CN(C)Cc1ccc(Cl)c(Cl)c1 | -7 | 76* | -1
COc1ccc(S(=O)(=O)N(C)C[C@H]2OCCCC[C@H](C)Oc3ccc(NC(=O)c4ccccc4)cc3C(=O)N([C@H](C)CO)C[C@@H]2C)cc1 | . | . | -1
C[C@H](CO)N1C[C@H](C)[C@H](CN(C)S(=O)(=O)c2cccc(F)c2)Oc2ncc(Br)cc2C1=O | . | 20 | .
CNC[C@@H]1Oc2ccc(NS(=O)(=O)c3ccccc3)cc2CC(=O)N([C@H](C)CO)C[C@@H]1C | 14 | -38 | 0
C[C@H](CO)N1C[C@H](C)[C@H](CN(C)Cc2ccc(C(=O)Nc3ccccc3N)cc2)Oc2ccc(NC(=O)Cc3cn(C)c4ccccc34)cc2CC1=O | 40 | 34 | .
O=C(CCCCC(=O)N/N=C/c1cc(O)ccc1O)NO | 41 | 13 | 0
C[C@H]1CN([C@@H](C)CO)C(=O)Cc2cc(NC(=O)Nc3cccc4ccccc34)ccc2O[C@H]1CN(C)Cc1ccc(Oc2ccccc2)cc1 | -21 | 26 | .
COc1ccc(S(=O)(=O)N(C)C[C@H]2Oc3ccc(NC(=O)Nc4cccc5ccccc45)cc3C(=O)N([C@@H](C)CO)C[C@H]2C)cc1 | -9 | 62* | .
C[C@@H]1CCCCO[C@@H](CN(C)Cc2ccc(Cl)c(Cl)c2)[C@@H](C)CN([C@H](C)CO)C(=O)c2cc(NS(=O)(=O)c3ccc(F)cc3)ccc2O1 | -53 | 56* | 0
C[C@H](CO)N1C[C@H](C)[C@H](CN(C)Cc2ccccc2)Oc2ccc(NC(=O)Nc3cccc4ccccc34)cc2CC1=O | -11 | 40 | .
Cc1noc(C)c1S(=O)(=O)Nc1ccc2c(c1)C(=O)N([C@@H](C)CO)C[C@@H](C)[C@H](CN(C)Cc1ccc(C(F)(F)F)cc1)O2 | -18 | 28 | .
COc1ccc(NC(=O)Nc2cccc3c2O[C@H](CN(C)Cc2ccc(Cl)c(Cl)c2)[C@@H](C)CN([C@@H](C)CO)C3=O)cc1 | -21 | 35 | -2
C[C@@H]1CN([C@@H](C)CO)C(=O)Cc2cc(NC(=O)CCC(F)(F)F)ccc2O[C@@H]1CN(C)Cc1ccc(C(=O)Nc2ccccc2N)cc1 | -7 | 68* | .
Cc1noc(C)c1S(=O)(=O)Nc1ccc2c(c1)C(=O)N([C@H](C)CO)C[C@@H](C)[C@H](CN(C)S(=O)(=O)c1cccs1)O2 | -3 | 6 | .
C[C@@H]1CN([C@@H](C)CO)C(=O)c2cccc(NC(=O)c3ccncc3)c2O[C@H]1CN(C)Cc1ccc(-c2ccccc2)cc1 | -22 | 83* | .
C[C@@H]1CN([C@@H](C)CO)C(=O)Cc2cc(NC(=O)Cc3ccccc3)ccc2O[C@@H]1CN(C)Cc1ccc(C(=O)O)cc1 | 4 | -2 | 0
